From ChEMBL document CHEMBL4368943 (J Med Chem, 2019)
Activity calls are given as the source filed them. The calls are words filed in the database; no cut-off is given here.

How the values were obtained:
[1] = molecular target: T1, von Hippel-Lindau disease tumor suppressor/Estrogen receptor/Cullin-2 (Homo sapiens, UniProt P03372+P40337+Q13617); test: Protac activity against VHL/cullin2/ERalpha in human MCF7 cells assessed as ERalpha degradation by measuring ER protein/GADPH ratio at 1 nM after 4 hrs by Western blot analysis relative to control; assay type: cell-based
In short: (§1)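 MCF-7 cells (DMEM, 10% FBS, passages 3−8) exposed 4 h. Lysed in RIPA with protease inhibitors; equal protein on 10% SDS-PAGE, PVDF, anti-ERα blot. Membranes stripped and reprobed for GAPDH. ERα/GAPDH ratio normalized to DMSO = 100; DC50 from densitometry of the dose series.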
Target sequence in this assay (P03372 whole entry, looked up): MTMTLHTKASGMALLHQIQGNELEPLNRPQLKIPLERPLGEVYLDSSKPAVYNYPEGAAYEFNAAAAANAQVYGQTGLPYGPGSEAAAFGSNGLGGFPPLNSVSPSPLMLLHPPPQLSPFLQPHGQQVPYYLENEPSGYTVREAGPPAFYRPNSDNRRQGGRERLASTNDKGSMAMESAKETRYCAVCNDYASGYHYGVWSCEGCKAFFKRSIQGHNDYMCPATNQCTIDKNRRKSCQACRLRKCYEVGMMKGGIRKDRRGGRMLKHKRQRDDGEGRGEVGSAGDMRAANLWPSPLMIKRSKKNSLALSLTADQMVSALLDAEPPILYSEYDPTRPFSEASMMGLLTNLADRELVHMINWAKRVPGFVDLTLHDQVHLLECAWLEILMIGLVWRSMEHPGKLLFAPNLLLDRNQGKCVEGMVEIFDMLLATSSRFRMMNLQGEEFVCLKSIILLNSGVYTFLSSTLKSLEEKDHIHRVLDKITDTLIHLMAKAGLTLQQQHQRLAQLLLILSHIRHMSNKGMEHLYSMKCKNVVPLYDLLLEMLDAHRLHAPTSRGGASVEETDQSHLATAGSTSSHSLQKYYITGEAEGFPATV
Target sequence in this assay (P40337 whole entry, looked up): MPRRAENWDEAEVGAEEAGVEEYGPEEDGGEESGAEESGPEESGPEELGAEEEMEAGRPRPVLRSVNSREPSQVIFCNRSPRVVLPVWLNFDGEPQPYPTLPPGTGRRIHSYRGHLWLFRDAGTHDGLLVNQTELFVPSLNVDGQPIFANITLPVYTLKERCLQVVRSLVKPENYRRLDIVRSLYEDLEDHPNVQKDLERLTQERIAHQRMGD
Target sequence in this assay (Q13617 whole entry, looked up): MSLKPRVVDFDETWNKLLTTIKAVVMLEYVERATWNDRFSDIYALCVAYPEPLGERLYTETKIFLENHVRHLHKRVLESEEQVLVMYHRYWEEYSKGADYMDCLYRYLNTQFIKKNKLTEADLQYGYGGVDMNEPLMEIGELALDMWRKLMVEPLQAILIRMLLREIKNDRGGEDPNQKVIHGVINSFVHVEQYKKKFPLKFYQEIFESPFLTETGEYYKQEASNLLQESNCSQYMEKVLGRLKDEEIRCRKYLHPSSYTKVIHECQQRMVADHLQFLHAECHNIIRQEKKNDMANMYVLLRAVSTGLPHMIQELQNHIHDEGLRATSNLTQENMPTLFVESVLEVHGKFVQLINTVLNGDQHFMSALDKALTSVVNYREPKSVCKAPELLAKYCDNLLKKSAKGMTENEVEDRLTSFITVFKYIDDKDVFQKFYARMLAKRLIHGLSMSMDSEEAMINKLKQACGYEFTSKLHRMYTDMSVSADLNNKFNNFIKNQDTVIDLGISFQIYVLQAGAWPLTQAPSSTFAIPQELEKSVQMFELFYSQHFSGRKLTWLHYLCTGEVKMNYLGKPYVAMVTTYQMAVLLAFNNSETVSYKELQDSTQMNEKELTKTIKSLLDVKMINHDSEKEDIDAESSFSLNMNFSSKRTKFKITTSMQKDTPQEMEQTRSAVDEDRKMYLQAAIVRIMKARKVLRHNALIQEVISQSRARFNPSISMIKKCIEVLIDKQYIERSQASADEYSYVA

[2] = molecular target: T1, von Hippel-Lindau disease tumor suppressor/Estrogen receptor/Cullin-2; test: Protac activity against VHL/cullin2/ERalpha in human MCF7 cells assessed as ERalpha degradation by measuring ER protein/GADPH ratio at 10 nM after 4 hrs by Western blot analysis relative to control; assay type: cell-based; in short: as §1
Target sequence in this assay (P03372 whole entry, looked up): as the sequence (P03372 whole entry, looked up) above
Target sequence in this assay (P40337 whole entry, looked up): as the sequence (P40337 whole entry, looked up) above
Target sequence in this assay (Q13617 whole entry, looked up): as the sequence (Q13617 whole entry, looked up) above

[3] = molecular target: T1, von Hippel-Lindau disease tumor suppressor/Estrogen receptor/Cullin-2; test: Protac activity against VHL/cullin2/ERalpha in human MCF7 cells assessed as ERalpha degradation by measuring ER protein/GADPH ratio at 100 nM after 4 hrs by Western blot analysis relative to control; assay type: cell-based; in short: as §1
Target sequence in this assay (P03372 whole entry, looked up): as the sequence (P03372 whole entry, looked up) above
Target sequence in this assay (P40337 whole entry, looked up): as the sequence (P40337 whole entry, looked up) above
Target sequence in this assay (Q13617 whole entry, looked up): as the sequence (Q13617 whole entry, looked up) above

[4] = molecular target: T1, von Hippel-Lindau disease tumor suppressor/Estrogen receptor/Cullin-2; test: Protac activity against VHL/cullin2/ERalpha in human MCF7 cells assessed as ERalpha degradation by measuring ER protein/GADPH ratio at 1000 nM after 4 hrs by Western blot analysis relative to control; assay type: cell-based; in short: as §1
Target sequence in this assay (P03372 whole entry, looked up): as the sequence (P03372 whole entry, looked up) above
Target sequence in this assay (P40337 whole entry, looked up): as the sequence (P40337 whole entry, looked up) above
Target sequence in this assay (Q13617 whole entry, looked up): as the sequence (Q13617 whole entry, looked up) above

[5] = molecular target: T1, von Hippel-Lindau disease tumor suppressor/Estrogen receptor/Cullin-2; test: Protac activity against VHL/cullin2/ERalpha in human MCF7 cells assessed as ERalpha degradation after 4 hrs by Western blot analysis; assay type: cell-based; in short: as §1
Target sequence in this assay (P03372 whole entry): as the sequence (P03372 whole entry, looked up) above
Target sequence in this assay (P40337 whole entry): as the sequence (P40337 whole entry, looked up) above
Target sequence in this assay (Q13617 whole entry): as the sequence (Q13617 whole entry, looked up) above

[6] = molecular target: T1, von Hippel-Lindau disease tumor suppressor/Estrogen receptor/Cullin-2; test: Protac activity against VHL/cullin2/ERalpha in human MCF7 cells assessed as ERalpha degradation by measuring ER protein/GAPDH ratio at 0.03 nM after 4 hrs by Western blot analysis relative to control; assay type: cell-based; in short: as §1
Target sequence in this assay (P03372 whole entry, looked up): as the sequence (P03372 whole entry, looked up) above
Target sequence in this assay (P40337 whole entry, looked up): as the sequence (P40337 whole entry, looked up) above
Target sequence in this assay (Q13617 whole entry, looked up): as the sequence (Q13617 whole entry, looked up) above

[7] = molecular target: T1, von Hippel-Lindau disease tumor suppressor/Estrogen receptor/Cullin-2; test: Protac activity against VHL/cullin2/ERalpha in human MCF7 cells assessed as ERalpha degradation by measuring ER protein/GAPDH ratio at 0.3 nM after 4 hrs by Western blot analysis relative to control; assay type: cell-based; in short: as §1
Target sequence in this assay (P03372 whole entry, looked up): as the sequence (P03372 whole entry, looked up) above
Target sequence in this assay (P40337 whole entry, looked up): as the sequence (P40337 whole entry, looked up) above
Target sequence in this assay (Q13617 whole entry, looked up): as the sequence (Q13617 whole entry, looked up) above

[8] = molecular target: T1, von Hippel-Lindau disease tumor suppressor/Estrogen receptor/Cullin-2; test: Protac activity against VHL/cullin2/ERalpha in human MCF7 cells assessed as ERalpha degradation by measuring ER protein/GAPDH ratio at 0.6 nM after 4 hrs by Western blot analysis relative to control; assay type: cell-based; in short: as §1
[9] = molecular target: T1, von Hippel-Lindau disease tumor suppressor/Estrogen receptor/Cullin-2; test: Protac activity against VHL/cullin2/ERalpha in human MCF7 cells assessed as ERalpha degradation by measuring ER protein/GAPDH ratio at 5 nM after 4 hrs by Western blot analysis relative to control; assay type: cell-based; in short: as §1
[10] = molecular target: T1, von Hippel-Lindau disease tumor suppressor/Estrogen receptor/Cullin-2; test: Protac activity against VHL/cullin2/ERalpha in human MCF7 cells assessed as ERalpha degradation by measuring ER protein/GAPDH ratio at 30 nM after 4 hrs by Western blot analysis relative to control; assay type: cell-based; in short: as §1
[11] = molecular target: T1, von Hippel-Lindau disease tumor suppressor/Estrogen receptor/Cullin-2; test: Protac activity against VHL/cullin2/ERalpha in human MCF7 cells assessed as ERalpha degradation by measuring ER protein/GAPDH ratio at 300 nM after 4 hrs by Western blot analysis relative to control; assay type: cell-based; in short: as §1
[12] = molecular target: T1, von Hippel-Lindau disease tumor suppressor/Estrogen receptor/Cullin-2; test: Protac activity against VHL/cullin2/ERalpha in human T47D cells assessed as ERalpha degradation by measuring ER protein/GAPDH ratio at 0.03 nM after 4 hrs by Western blot analysis relative to control; assay type: cell-based
In short: (§2)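 T47D cells (DMEM, 10% FBS, passages 3−8) exposed 4 h over a dose series. RIPA lysates, equal protein, 10% SDS-PAGE, anti-ERα Western blot. ERα band density normalized to GAPDH; DC50 derived from the quantified dose–response.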

[13] = molecular target: T1, von Hippel-Lindau disease tumor suppressor/Estrogen receptor/Cullin-2; test: Protac activity against VHL/cullin2/ERalpha in human T47D cells assessed as ERalpha degradation by measuring ER protein/GAPDH ratio at 0.1 nM after 4 hrs by Western blot analysis relative to control; assay type: cell-based; in short: as §2
[14] = molecular target: T1, von Hippel-Lindau disease tumor suppressor/Estrogen receptor/Cullin-2; test: Protac activity against VHL/cullin2/ERalpha in human T47D cells assessed as ERalpha degradation by measuring ER protein/GAPDH ratio at 0.3 nM after 4 hrs by Western blot analysis relative to control; assay type: cell-based; in short: as §2
[15] = molecular target: T1, von Hippel-Lindau disease tumor suppressor/Estrogen receptor/Cullin-2; test: Protac activity against VHL/cullin2/ERalpha in human T47D cells assessed as ERalpha degradation by measuring ER protein/GAPDH ratio at 0.6 nM after 4 hrs by Western blot analysis relative to control; assay type: cell-based; in short: as §2
[16] = molecular target: T1, von Hippel-Lindau disease tumor suppressor/Estrogen receptor/Cullin-2; test: Protac activity against VHL/cullin2/ERalpha in human T47D cells assessed as ERalpha degradation by measuring ER protein/GAPDH ratio at 1 nM after 4 hrs by Western blot analysis relative to control; assay type: cell-based; in short: as §2
[17] = molecular target: T1, von Hippel-Lindau disease tumor suppressor/Estrogen receptor/Cullin-2; test: Protac activity against VHL/cullin2/ERalpha in human T47D cells assessed as ERalpha degradation by measuring ER protein/GAPDH ratio at 5 nM after 4 hrs by Western blot analysis relative to control; assay type: cell-based; in short: as §2
[18] = molecular target: T1, von Hippel-Lindau disease tumor suppressor/Estrogen receptor/Cullin-2; test: Protac activity against VHL/cullin2/ERalpha in human T47D cells assessed as ERalpha degradation by measuring ER protein/GAPDH ratio at 10 nM after 4 hrs by Western blot analysis relative to control; assay type: cell-based; in short: as §2
[19] = molecular target: T1, von Hippel-Lindau disease tumor suppressor/Estrogen receptor/Cullin-2; test: Protac activity against VHL/cullin2/ERalpha in human T47D cells assessed as ERalpha degradation by measuring ER protein/GAPDH ratio at 30 nM after 4 hrs by Western blot analysis relative to control; assay type: cell-based; in short: as §2
[20] = molecular target: T1, von Hippel-Lindau disease tumor suppressor/Estrogen receptor/Cullin-2; test: Protac activity against VHL/cullin2/ERalpha in human T47D cells assessed as ERalpha degradation by measuring ER protein/GAPDH ratio at 100 nM after 4 hrs by Western blot analysis relative to control; assay type: cell-based; in short: as §2
[21] = molecular target: T1, von Hippel-Lindau disease tumor suppressor/Estrogen receptor/Cullin-2; test: Protac activity against VHL/cullin2/ERalpha in human T47D cells assessed as ERalpha degradation by measuring ER protein/GAPDH ratio at 300 nM after 4 hrs by Western blot analysis relative to control; assay type: cell-based; in short: as §2
[22] = molecular target: T1, von Hippel-Lindau disease tumor suppressor/Estrogen receptor/Cullin-2; test: Protac activity against VHL/cullin2/ERalpha in human T47D cells assessed as ERalpha degradation by measuring ER protein/GAPDH ratio at 1000 nM after 4 hrs by Western blot analysis relative to control; assay type: cell-based; in short: as §2
[23] = molecular target: T1, von Hippel-Lindau disease tumor suppressor/Estrogen receptor/Cullin-2; test: Protac activity against VHL/cullin2/ERalpha in human T47D cells assessed as ERalpha degradation after 4 hrs by Western blot analysis; assay type: cell-based; in short: as §2
Target sequence in this assay (P03372 whole entry): as the sequence (P03372 whole entry, looked up) above
Target sequence in this assay (P40337 whole entry): as the sequence (P40337 whole entry, looked up) above
Target sequence in this assay (Q13617 whole entry): as the sequence (Q13617 whole entry, looked up) above

[24] = molecular target: T1, von Hippel-Lindau disease tumor suppressor/Estrogen receptor/Cullin-2; test: Protac activity against VHL/cullin2/ERalpha in human MCF7 cells assessed as ERalpha degradation by measuring reduction in ER protein level at 30 nM after 1 hr by Western blot analysis relative to control; assay type: cell-based; parameters: scale not given: the % may be the effect or the level left
In short: (§3)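 Time course: cells given 30 nM degrader and harvested at time points from 1 h up to 24 h. ERα assessed by Western blot against a GAPDH loading control, with levels taken relative to DMSO.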

[25] = molecular target: T1, von Hippel-Lindau disease tumor suppressor/Estrogen receptor/Cullin-2; test: Protac activity against VHL/cullin2/ERalpha in human MCF7 cells assessed as ERalpha degradation by measuring reduction in ER protein level at 30 nM after 3 hrs by Western blot analysis relative to control; assay type: cell-based; parameters: scale not given: the % may be the effect or the level left; in short: as §3
[26] = molecular target: T1, von Hippel-Lindau disease tumor suppressor/Estrogen receptor/Cullin-2; test: Protac activity against VHL/cullin2/ERalpha in human T47D cells assessed as ERalpha degradation by measuring reduction in ER protein level at 30 nM after 1 to 3 hrs by Western blot analysis relative to control; assay type: cell-based; in short: as §3
[27] = molecular target: T1, von Hippel-Lindau disease tumor suppressor/Estrogen receptor/Cullin-2; test: Protac activity against VHL/cullin2/ERalpha in human MCF7 cells assessed as ERalpha degradation by measuring reduction in ER protein level pre-treated with raloxifene for 2 hrs followed by compound exposure at 30 nM for 4 hrs by Western blot analysis; assay type: cell-based
MCF7 [28] = test: Inhibition of cell growth in human MCF7 cells after 4 days by wst-8-based colorimetric analysis; assay type: functional; settings: MCF7, 96 h
In short: (§4)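 Cells seeded at 1500/well overnight, then exposed to graded compound doses for 4 days. Growth read by colorimetric WST-8 assay. GI50 from fitted curves. MCF-7 cells were kept in DMEM, 10% FBS, passages 3−8; human mammary epithelial cells were run the same way.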

MCF7 [29] = test: Inhibition of cell growth in human MCF7 cells after 4 days by wst-8-based colorimetric analysis relative to control; assay type: functional; in short: as §4
MDA-MB-231 = test: Inhibition of cell growth in human MDA-MB-231 cells at 10^-13 to 10^-5 M after 4 days by wst-8-based colorimetric analysis; assay type: functional
[30] = Inhibition of cell growth in primary human mammary epithelial cells at 10^-13 to 10^-6 M after 4 days by wst-8-based colorimetric analysis; settings: 96 h; in short: as §4
MCF7 [31] = test: Antiproliferative activity against human MCF7 cells at 10 to 300 nM after 5 days by crystal violet staining based assay; assay type: functional, cell-based
In short: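 MCF-7 cells in DMEM with 10% FBS and penicillin/streptomycin, passages 3−8, exposed to compounds at 10, 100 and 300 nM for 5 days, then fixed and stained with crystal violet.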

[32] = molecular target: T1, von Hippel-Lindau disease tumor suppressor/Estrogen receptor/Cullin-2; test: Protac activity against VHL/cullin2/ERalpha in human MCF7 cells assessed as ERalpha degradation by measuring ER protein/GAPDH ratio at 0.1 nM after 4 hrs by Western blot analysis relative to control; assay type: cell-based; in short: as §1
[33] = molecular target: T1, von Hippel-Lindau disease tumor suppressor/Estrogen receptor/Cullin-2; test: Protac activity against VHL/cullin2/ERalpha in human MCF7 cells assessed as ERalpha degradation by measuring reduction in ER protein level pre-treated with carfilzomib for 2 hrs followed by compound exposure at 30 nM for 4 hrs by Western blot analysis; assay type: cell-based
[34] = molecular target: T1, von Hippel-Lindau disease tumor suppressor/Estrogen receptor/Cullin-2; test: Protac activity against VHL/cullin2/ERalpha in human T47D cells assessed as ERalpha degradation by measuring reduction in ER protein level at 30 nM after 1 to 24 hrs hrs by Western blot analysis relative to control; assay type: cell-based; in short: as §3

## CCN(CCCCCOCC(=O)N[C@H](C(=O)N1C[C@H](O)C[C@H]1C(=O)N[C@@H](C)c1ccc(-c2scnc2C)cc1)C(C)(C)C)CCOc1ccc(C(=O)c2c(-c3ccc(O)cc3)sc3cc(O)ccc23)cc1
[1]
  Ratio: 8
[2]
  Ratio: 0.3
[3]
  Ratio: 0.3
[4]
  Ratio: 13
[5]
  DC50: 0.17 nM
[6]
  Ratio: 84
[7]
  Ratio: 28
[8]
  Ratio: 12
[9]
  Ratio: 0.3
[10]
  Ratio: 0.3
[11]
  Ratio: 0.3
[12]
  Ratio: 84
[13]
  Ratio: 73
[14]
  Ratio: 62
[15]
  Ratio: 58
[16]
  Ratio: 33
[17]
  Ratio: 4
[18]
  Ratio: 3
[19]
  Ratio: 2
[20]
  Ratio: 4
[21]
  Ratio: 6
[22]
  Ratio: 25
[23]
  DC50: 0.43 nM
[24]
  Activity: > 80%
[25]
  Activity: 100%
[26]
  Activity: Active
[27]
  Activity: inactive
MCF7 [28]
  GI50: 0.77 nM
MCF7 [29]
  Imax: 57.5%
MDA-MB-231
  growth inhibition (GI): inactive
[30]
  Activity: Non-Toxic
MCF7 [31]
  Activity: Active
[32]
  Ratio: 76
[33]
  Activity: inactive
[34]
  Activity: Active
